HNF4A DNA FP – change in binding of human HNF4 alpha to DNA. HNF4a-FITC DNA binding, fluorescence polarization, 1 h. activity change, % at 10 µM. actives 0.3% (n = 360,000). AID 1224865; in the data active = activity change above about 30%, passing the limit was not always enough
IDE act – IDE (human) activation, cell-based. P14735. HEK cells, FAbeta-B cleavage, fluorescence polarization; 0% vehicle, 100% cell-free pure enzyme wells. activation, % at 5.96 µM. actives 0.073% (n = 340,000). AID 493087;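 active = activation above the mean of all tested compounds plus 3 SD, set per screening campaign, cut at about 17% in these data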
Target sequence (P14735 whole entry, looked up): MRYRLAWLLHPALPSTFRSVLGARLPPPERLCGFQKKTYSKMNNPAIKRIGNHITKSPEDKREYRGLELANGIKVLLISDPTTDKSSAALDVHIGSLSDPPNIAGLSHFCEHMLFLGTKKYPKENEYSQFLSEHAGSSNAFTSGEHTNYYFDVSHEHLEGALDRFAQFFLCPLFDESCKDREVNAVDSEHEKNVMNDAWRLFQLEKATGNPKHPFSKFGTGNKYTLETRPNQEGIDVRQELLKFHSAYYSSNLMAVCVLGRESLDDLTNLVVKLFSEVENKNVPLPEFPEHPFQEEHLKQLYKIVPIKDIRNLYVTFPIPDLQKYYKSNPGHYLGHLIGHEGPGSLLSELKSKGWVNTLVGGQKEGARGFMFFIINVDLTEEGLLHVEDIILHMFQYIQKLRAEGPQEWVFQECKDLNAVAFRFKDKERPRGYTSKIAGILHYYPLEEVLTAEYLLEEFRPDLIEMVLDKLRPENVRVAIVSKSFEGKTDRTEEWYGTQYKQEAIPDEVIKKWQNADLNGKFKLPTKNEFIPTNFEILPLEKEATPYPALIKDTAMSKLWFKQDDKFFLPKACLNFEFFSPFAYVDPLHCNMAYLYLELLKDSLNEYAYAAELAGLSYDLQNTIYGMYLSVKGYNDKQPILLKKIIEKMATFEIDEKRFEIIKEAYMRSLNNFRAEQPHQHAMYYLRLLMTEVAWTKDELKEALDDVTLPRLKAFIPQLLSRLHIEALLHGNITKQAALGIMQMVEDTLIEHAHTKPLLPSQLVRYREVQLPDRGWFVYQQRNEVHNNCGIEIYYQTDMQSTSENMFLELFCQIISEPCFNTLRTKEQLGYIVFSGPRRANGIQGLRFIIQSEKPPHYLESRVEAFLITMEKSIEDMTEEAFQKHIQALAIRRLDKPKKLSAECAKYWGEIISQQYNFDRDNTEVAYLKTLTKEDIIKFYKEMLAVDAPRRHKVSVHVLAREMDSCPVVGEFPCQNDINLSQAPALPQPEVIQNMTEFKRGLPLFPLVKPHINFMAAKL
CSN deneddyl inh – blocks human CSN-mediated cullin deneddylation; inhibition, % at 12.5 µM; actives 0.38% (n = 360,000); Q92905; Purified CSN, SCF-Nedd8-OG deneddylation, fluorescence polarization; AID 651999;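 active = pattern-corrected inhibition above about 35%, with an unprinted fluorescence ratio check between 0.5 and 1.5, limit read from the data, passing the limit was not always enough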
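Schedule: reaction 90 min, room temperature / Assay system: HEK293T-derived human Csn5 enzyme / Input: Csn5 at 0.24 nM final / Measure: inhibition of Csn5 cleavage, % / Control set: substrate-only high control, full reaction low control / Technique: fluorescence polarization of the substrate / Buffer or medium: Tris/NaCl/DTT buffer, pH 7.5 / Reagent: SCFSkp2-Nedd8OG substrate at 10 nM final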
IDE inh – inhibits human insulin-degrading enzyme in HEK cells. P14735. FAbetaB cleavage, fluorescence polarization. inhibition, % at 5.59 µM. actives 0.41% (n = 320,000). AID 434962;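 active = percent inhibition above the average of all tested compounds plus 3 SD, set per screening campaign, cut at about 16% in these data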;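 note: IDE supplied by intact live HEK cells; FP after avidin binding of uncleaved biotin substrate so inhibition keeps polarization high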
TPT1 inh – blocks Candida albicans tRNA 2'-phosphotransferase; recombinant caTPT1, FP RNA substrate dephosphorylation; actives 0.81% (n = 300,000); inhibition, % at 5 µM; AID 1962;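 active = inhibition above the mean of all tested compounds plus 3 SD, set per screening campaign, cut at about 24% in these data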
IDE inh confirm – confirmation of human insulin-degrading enzyme inhibitors in cells; actives 51% (n = 1,200); HEK cells, FAbetaB cleavage, fluorescence polarization; shares compounds with IDE inh; AID 435028; inhibition, % at 5.59 µM;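 active = mean inhibition across triplicate wells above the cutoff set by the earlier primary insulin-degrading enzyme screen, cut at about 16% in these data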
HEK cytotox – kills HEK cells in IDE inhibitor counter-screen | actives 28% (n = 1,200) | shares compounds with IDE inh | HEK293 cytotoxicity, ATP luminescence | inhibition, % at 5.59 µM; in the data active = inhibition above about 22%
FP fluor counter – counter-screen for IDE inhibitors: fluorescent artifacts; shares compounds with IDE inh; FP counterscreen for fluorescent artifacts, IDE probe project; IC50, µM; 30 tested, under 10 active; call rule not given here
Large screens that a line does not name were inactive (follow-up assays come after a bar, where shown). The list is not random: actives were taken first. Their share in the collection is about 1.4%.

CCN(CC)CCCN=Cc1c(O)n(-c2c(C)cccc2C)c(=O)c2ccccc12	none (no result: IDE act)
Nc1nnnn1/N=C/c1cc(Cl)cc(Cl)c1O	IDE inh 19 | IDE inh confirm 43 | HEK cytotox inactive
CCc1nc(SCC(=O)Nc2nc3c(s2)CCCC3)c2ccccc2n1	IDE inh 31 | IDE inh confirm inactive | HEK cytotox inactive
CC(=O)N/N=C/c1cc(C(C)C)cc(/C=N/NC(C)=O)c1O	IDE inh 23 | IDE inh confirm 35 | HEK cytotox inactive
c1ccc2c(c1)CCN(c1ncnc3c1[nH]c1ccccc13)C2	IDE inh 21 | IDE inh confirm 17 | HEK cytotox 80
Clc1ccc2[nH]c3c(NCCCN4CCOCC4)ncnc3c2c1	IDE inh 42 | IDE inh confirm 17 | HEK cytotox inactive
Cc1ccc(NC(=O)COC(=O)c2ccc(C)c(S(=O)(=O)N3CCOCC3)c2)cc1	none (no result: IDE inh, TPT1 inh)
CC(=O)c1cc2c(C)c(C(=O)c3ccccc3)oc2cc1O	IDE inh 35 | IDE inh confirm 87 | HEK cytotox inactive
Cc1cc(N2CCN(C(C(=O)NC3CCCC3)c3ccco3)CC2)c2ccccc2n1 (stereo not drawn)	none (no result: IDE act, IDE inh, TPT1 inh)
O=C(Nc1ccc2oc(-c3cccnc3)nc2c1)c1ccc2c(c1)OCCO2	IDE inh 18 | IDE inh confirm 18 | HEK cytotox inactive | FP fluor counter inactive
Cc1nc(SCC#N)c2c3c(sc2n1)CCC3	none
Cc1ccc2c(c1)c1ncnc(N3CCOCC3)c1n2C	IDE inh 17 | IDE inh confirm inactive | HEK cytotox inactive
OC1(c2cccc(C(F)(F)F)c2)CCN(c2ncnc3c2[nH]c2ccccc23)CC1	IDE inh 19 | IDE inh confirm inactive | HEK cytotox 35
COC(=O)[C@@]12C[C@@H](CC(=O)NCc3ccccc3)C(=O)N(Cc3ccccc3)C1=CCC(C)(C)C2	none (no result: IDE act, IDE inh, TPT1 inh)
CC(=O)Nc1ccc2c(c1)N(S(=O)(=O)c1cccs1)CCC2	none
O=C(Nc1ccc(-c2cn3ccsc3n2)cc1)c1ccc(F)c(S(=O)(=O)N2CCOCC2)c1	IDE inh 21 | IDE inh confirm inactive | HEK cytotox 58
N#Cc1c(N)n(Cc2ccccc2)c(=O)c2cc([N+](=O)[O-])ccc12	none
COc1ccccc1Nc1ccc(NC(=O)c2cccc([N+](=O)[O-])c2C)cc1	IDE inh 17 | IDE inh confirm inactive | HEK cytotox 39
c1ccc(CN2CCN(c3ncnc4c3[nH]c3ccccc34)CC2)cc1	IDE inh 33 | IDE inh confirm 18 | HEK cytotox 58
CCOC(=O)[C@H]1[C@H]2COc3ccc(OC)cc3[C@@H]2N2C(=O)CN(C)C(=O)[C@@]12C	none (no result: TPT1 inh)
O=C(NCC(=O)N1CC=C(c2ccccc2)CC1)c1ccc(OC(F)F)cc1	IDE inh 18 (no result: TPT1 inh) | IDE inh confirm inactive | HEK cytotox 55
Cc1cc(=O)[nH]c(/N=C(\N)Nc2cccc3ccccc23)n1	IDE inh 16 | IDE inh confirm inactive | HEK cytotox inactive
COc1ccccc1N1CCN(S(=O)(=O)CCNC(=O)C23CC4CC(CC(C4)C2)C3)CC1	IDE inh 20 | IDE inh confirm inactive | HEK cytotox 32
COc1ccccc1-[n+]1c(C)cc(/C=C2\Sc3ccccc3N2C)cc1C	HNF4A DNA FP 55, IDE inh 52, TPT1 inh 123 | IDE inh confirm 104 | HEK cytotox 113
Cc1cc(C)cc(NC(=O)/C=C/c2ccc([N+](=O)[O-])s2)c1	none
O=C(OCCN1C(=O)c2ccccc2C1=O)c1cc(S(=O)(=O)N2CCOCC2)ccc1Cl	none
COc1ccc(NC(=O)C2CCCN2S(=O)(=O)c2ccc3c(c2)C(C)(C)C(=O)N3C)cc1 (stereo not drawn)	none (no result: IDE act, IDE inh, TPT1 inh)
COc1ccccc1C(=O)NCC(=O)OCC(=O)c1ccc2c(c1)-c1ccccc1C2	IDE inh 22 | IDE inh confirm inactive | HEK cytotox inactive
CC(=O)Sc1nc(-c2ccccc2)[nH]c1S(=O)(=O)c1ccc(C)cc1	IDE inh 17 (no result: HNF4A DNA FP, IDE act, CSN deneddyl inh) | IDE inh confirm inactive | HEK cytotox inactive
COc1cc(/C=C2/SC(=Nc3ccc(O)cc3)NC2=O)ccc1O	IDE inh 35 | IDE inh confirm 60 | HEK cytotox 59
O=C1N/C(=C/c2cccs2)C(=O)N1Cc1ccccc1F	none
COc1cc(/C=C2\SC(=S)N(CC(=O)O)C2=O)ccc1OC(=O)c1ccco1	IDE inh 24 | IDE inh confirm 107 | HEK cytotox inactive
COc1ccc([C@H]2CC(=O)C[C@@H](CCn3cc(CCc4ccccc4)nn3)O2)cc1	none (no result: IDE act, IDE inh, TPT1 inh)
CC(C)=C[C@H]1C[C@H](C)[C@H]2CC[C@H](C)c3c(O[C@@H]4O[C@@H](C)[C@@H](O)[C@@H](O)[C@@H]4O)c(O)c(C)c1c32	none (no result: IDE act, IDE inh, TPT1 inh)
O=C(Nc1ccc2oc(-c3ccccc3)nc2c1)c1ccc2c(c1)OCCO2	IDE inh 19 | IDE inh confirm inactive | HEK cytotox 23
Cc1c(C(=O)N2CCNCC2)oc2ccccc12	none (no result: IDE inh, TPT1 inh)
CC(C)C[C@@H]1Cc2[nH]c(=S)[nH]c(=O)c2[C@H](CCc2ccccc2)O1	none (no result: IDE act, IDE inh, TPT1 inh)
CCOc1ccc2[nH]c3c(N4CCN(c5ccccn5)CC4)ncnc3c2c1	IDE inh 25 | IDE inh confirm inactive | HEK cytotox 26
COCCN(C(=O)CSc1ccc2c(c1)OCCO2)c1c(N)n(CC(C)C)c(=O)[nH]c1=O	none (no result: TPT1 inh)
O=C(Nc1ccc2oc(-c3ccncc3)nc2c1)c1ccc2c(c1)OCCO2	IDE inh 17 | IDE inh confirm inactive | HEK cytotox 33
CCC1CCCCN1C(=O)CSc1nc2ncccc2[nH]1 (stereo not drawn)	none
Cc1ccc(NC(=O)CN2C(=O)S/C(=C\c3ccc(-c4cccc(C(=O)O)c4C)o3)C2=O)cc1	none (no result: HNF4A DNA FP, IDE act, CSN deneddyl inh)
COc1ccccc1NS(=O)(=O)c1ccc(C(=O)NCC(c2ccco2)N2CCCCC2)cc1 (stereo not drawn)	none (no result: IDE inh, TPT1 inh)
O=C(NC(=S)Nc1ccc(Br)cn1)c1cncc(Br)c1	none
N#CC1=C(N)Oc2cc(O)c(C=Nc3ccccc3)cc2C1c1ccccc1 (stereo not drawn)	none
Cc1ccc(S(=O)(=O)N(C)C)cc1NC(=O)CN1C(=O)NC2(CCCCCC2)C1=O	none
CCC(=O)N1CCN(c2ccnc3cc(Cl)ccc23)CC1	none
Cc1ccc2[nH]c3c(N4CCN(Cc5ccccc5)CC4)ncnc3c2c1	IDE inh 36 | IDE inh confirm 17 | HEK cytotox 41
COc1ccccc1Cc1c(-c2ccco2)nc2ccc(Br)cn12	none (no result: IDE act, IDE inh, TPT1 inh)
C=CCc1cccc(/C=C/c2cc(=O)c3ccccc3[nH]2)c1O	IDE inh 17 | IDE inh confirm inactive | HEK cytotox inactive
Cc1ccccc1S(=O)(=O)Cc1ccc(C(=O)N2CCN(c3cccc(C)c3C)CC2)o1	IDE inh 17 | IDE inh confirm inactive | HEK cytotox 69
